Active and inactive are the calls of the source. The rule behind the calls is not given here.
Tests used:
HL-60 [1] = assay: Cell cycle arrest in human HL60 cells assessed as accumulation at sub G1 phase at 1.0 uM after 24 hrs by propidium iodide staining-based FACS analysis (reference value: 0.35%); type: functional
[2] = Cell cycle arrest in human H460 cells assessed as accumulation at sub G1 phase at 2.5 uM after 24 hrs by propidium iodide staining-based FACS analysis (reference value: 3.07%); type: functional; settings: NCI-H460
In short: (§1)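 H460 cells treated 24 h with 1.0, 2.5 or 5.0 µM; washed in PBS, fixed overnight in 70% ice-cold ethanol at −20 °C, stained 30 min in the dark with 0.1% Triton X-100, 0.2 mg/mL RNase and 20 µg/mL propidium iodide; DNA content by flow cytometry, phase distribution from histogram modelling.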

NCI-H460 [3] = assay: Induction of apoptosis in human H460 cells assessed as chromatin condensation at 1 to 5 uM after 24 hrs by Hoechst 33258 staining-based microscopy; type: functional, cell-based
In short: (§2)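 H460 plated at 5×10⁴ cells/well and incubated 24 h with 1.0, 2.5 or 5.0 µM; stained with 5 µg/mL Hoechst 33258 for 10 min, washed twice in PBS, fixed in 4% paraformaldehyde 10 min at 25 °C; nuclei scored for chromatin condensation, fragmentation and apoptotic bodies by fluorescence microscopy; 0.1% DMSO control.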

A498 = assay: Cytotoxicity against human A498 cells after 48 hrs by MTT assay; type: functional, cell-based; settings: A498, 48 h
In short: (§3)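 Log-phase tumour cells grown in RPMI-1640 with 10% FBS, penicillin/streptomycin and 1% L-glutamine at 37 °C, 5% CO2. Cells treated with vehicle or a range of concentrations for 48 h. Growth measured by MTT reduction, absorbance at 570 nm. IC50 is the concentration giving 50% proliferation inhibition, from 3 independent experiments.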

[4] = Cell cycle arrest in human H460 cells assessed as accumulation at G0/G1 phase at 1 uM after 24 hrs by propidium iodide staining-based FACS analysis (reference value: 46.19%); type: functional; settings: NCI-H460; in short: as §1
HL-60 [5] = assay: Cell cycle arrest in human HL60 cells assessed as accumulation at G2/M phase at 0.25 uM after 24 hrs by propidium iodide staining-based FACS analysis (reference value: 10.51%); type: functional
[6] = Cell cycle arrest in human H460 cells assessed as accumulation at G0/G1 phase at 2.5 uM after 24 hrs by propidium iodide staining-based FACS analysis (reference value: 46.19%); type: functional; settings: NCI-H460; in short: as §1
HL-60 [7] = assay: Cell cycle arrest in human HL60 cells assessed as accumulation at G2/M phase at 1 uM after 24 hrs by propidium iodide staining-based FACS analysis (reference value: 10.51%); type: functional
HL-60 [8] = assay: Decrease in cyclin B1 expression in human HL60 cells at 0.25 to 1 uM after 24 hrs by Western blot analysis; type: functional, cell-based
In short: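 HL-60 cells treated 24 h at the indicated concentrations, harvested, lysed (30 min on ice, 12,000 g spin), protein by Bradford; samples run on 10% SDS-PAGE, transferred to nitrocellulose, immunodetected by chemiluminescence.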

[9] = Cell cycle arrest in human H460 cells assessed as accumulation at S phase at 2.5 uM after 24 hrs by propidium iodide staining-based FACS analysis (reference value: 43.08%); type: functional; settings: NCI-H460; in short: as §1
[10] = Cell cycle arrest in human H460 cells assessed as accumulation at G0/G1 phase at 5 uM after 24 hrs by propidium iodide staining-based FACS analysis (reference value: 46.19%); type: functional; settings: NCI-H460; in short: as §1
MCF7 = assay: Cytotoxicity against human MCF7 cells after 48 hrs by MTT assay; type: functional, cell-based; settings: MCF7, 48 h; in short: as §3
[11] = Cytotoxicity against human H460 cells after 48 hrs by MTT assay; type: functional, cell-based; settings: NCI-H460, 48 h; in short: as §3
[12] = Cell cycle arrest in human H460 cells assessed as accumulation at S phase at 1 uM after 24 hrs by propidium iodide staining-based FACS analysis (reference value: 43.08%); type: functional; settings: NCI-H460; in short: as §1
NCI-H460 [13] = assay: Induction of apoptosis in human H460 cells assessed as caspase3 cleavage at 1 to 5 uM by Western blot analysis; type: functional, cell-based
In short: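 H460 cells exposed 24 h at the indicated concentrations; lysates cleared at 12,000 g, protein quantified by Bradford, resolved on 10% SDS-polyacrylamide gels, blotted to nitrocellulose and detected by chemiluminescence.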

NCI-H460 [14] = assay: Induction of apoptosis in human H460 cells assessed as appearance of apoptotic bodies at 1 to 5 uM after 24 hrs by Hoechst 33258 staining-based microscopy; type: functional, cell-based; in short: as §2
COLO 205 = assay: Cytotoxicity against human COLO205 cells after 48 hrs by MTT assay; type: functional, cell-based; settings: COLO 205, 48 h; in short: as §3

COc1ccc(-c2cc(=O)[nH]c3cc4c(cc23)OCO4)c(OC)c1
Activity (HL-60 [1]): 19.65%
Activity [2]: 11.7%
Activity (NCI-H460 [3]): Active
IC50 (A498): 48 µM
Activity [4]: 1.57%
Activity (HL-60 [5]): 11.87%
Activity [6]: 9.6%
Activity (HL-60 [7]): 40.54%
Activity (HL-60 [8]): Active
Activity [9]: 18.8%
Activity [10]: 9.37%
IC50 (MCF7): 6 µM
IC50 [11]: 0.9 µM
Activity [12]: 44.1%
Activity (NCI-H460 [13]): Active
Activity (NCI-H460 [14]): Active
IC50 (COLO 205): 7.4 µM

Reference: ChEMBL document CHEMBL2417498, “Design and synthesis of 6,7-methylenedioxy-4-substituted phenylquinolin-2(1H)-one derivatives as novel anticancer agents that induce apoptosis with cell cycle arrest at G2/M phase” (Bioorg Med Chem, 2013)
